Reference: article PMC10466730 (Cancer cell, 2023)

Experiments:
IKZF2 = IKZF2 (Homo sapiens, UniProt Q96SW2+Q9UKS7); assay: Western blot of IKZF2 in MOLM-13 cells; assay type: cell-based; settings: MOLM-13, 24 h
Method in brief: (§1)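 MOLM-13 cells (1 × 10⁶) were treated 24 h with test compound diluted from DMSO stocks. Cells were pelleted, washed with PBS, lysed in Laemmli buffer by vortexing for 10 min, and boiled at 95 °C for 5 min. Lysates were resolved on 4–15% gradient SDS-PAGE, transferred to PVDF and immunoblotted with target-specific antibodies.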

CK1α = CK1α (Homo sapiens, UniProt P48729+Q96SW2); assay: Western blot of CK1α in MOLM-13 cells; assay type: cell-based; settings: MOLM-13
CK1α, sequence (P48729 whole entry): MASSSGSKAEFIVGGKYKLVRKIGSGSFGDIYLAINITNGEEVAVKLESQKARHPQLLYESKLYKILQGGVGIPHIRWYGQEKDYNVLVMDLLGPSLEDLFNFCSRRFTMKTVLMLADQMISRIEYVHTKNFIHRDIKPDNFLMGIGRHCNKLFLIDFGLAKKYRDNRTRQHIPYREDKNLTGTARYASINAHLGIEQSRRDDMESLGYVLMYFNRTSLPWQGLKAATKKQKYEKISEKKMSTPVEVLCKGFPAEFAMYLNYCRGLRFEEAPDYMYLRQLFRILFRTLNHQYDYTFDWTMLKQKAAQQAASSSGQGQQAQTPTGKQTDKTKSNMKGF
CK1α, sequence (Q96SW2 whole entry): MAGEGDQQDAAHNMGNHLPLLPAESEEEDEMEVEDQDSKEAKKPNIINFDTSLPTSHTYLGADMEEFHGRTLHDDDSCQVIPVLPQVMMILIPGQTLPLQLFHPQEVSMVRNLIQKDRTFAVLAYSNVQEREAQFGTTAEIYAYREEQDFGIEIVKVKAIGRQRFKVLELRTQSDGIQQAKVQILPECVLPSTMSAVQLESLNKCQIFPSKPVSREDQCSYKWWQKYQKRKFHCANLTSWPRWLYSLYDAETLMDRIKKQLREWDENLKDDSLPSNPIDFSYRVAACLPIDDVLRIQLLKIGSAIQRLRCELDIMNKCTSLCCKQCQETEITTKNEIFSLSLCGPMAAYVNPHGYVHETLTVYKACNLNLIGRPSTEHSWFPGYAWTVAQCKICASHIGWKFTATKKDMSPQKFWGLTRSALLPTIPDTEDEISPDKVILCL
CK1α, sequence (Q16531 whole entry partner): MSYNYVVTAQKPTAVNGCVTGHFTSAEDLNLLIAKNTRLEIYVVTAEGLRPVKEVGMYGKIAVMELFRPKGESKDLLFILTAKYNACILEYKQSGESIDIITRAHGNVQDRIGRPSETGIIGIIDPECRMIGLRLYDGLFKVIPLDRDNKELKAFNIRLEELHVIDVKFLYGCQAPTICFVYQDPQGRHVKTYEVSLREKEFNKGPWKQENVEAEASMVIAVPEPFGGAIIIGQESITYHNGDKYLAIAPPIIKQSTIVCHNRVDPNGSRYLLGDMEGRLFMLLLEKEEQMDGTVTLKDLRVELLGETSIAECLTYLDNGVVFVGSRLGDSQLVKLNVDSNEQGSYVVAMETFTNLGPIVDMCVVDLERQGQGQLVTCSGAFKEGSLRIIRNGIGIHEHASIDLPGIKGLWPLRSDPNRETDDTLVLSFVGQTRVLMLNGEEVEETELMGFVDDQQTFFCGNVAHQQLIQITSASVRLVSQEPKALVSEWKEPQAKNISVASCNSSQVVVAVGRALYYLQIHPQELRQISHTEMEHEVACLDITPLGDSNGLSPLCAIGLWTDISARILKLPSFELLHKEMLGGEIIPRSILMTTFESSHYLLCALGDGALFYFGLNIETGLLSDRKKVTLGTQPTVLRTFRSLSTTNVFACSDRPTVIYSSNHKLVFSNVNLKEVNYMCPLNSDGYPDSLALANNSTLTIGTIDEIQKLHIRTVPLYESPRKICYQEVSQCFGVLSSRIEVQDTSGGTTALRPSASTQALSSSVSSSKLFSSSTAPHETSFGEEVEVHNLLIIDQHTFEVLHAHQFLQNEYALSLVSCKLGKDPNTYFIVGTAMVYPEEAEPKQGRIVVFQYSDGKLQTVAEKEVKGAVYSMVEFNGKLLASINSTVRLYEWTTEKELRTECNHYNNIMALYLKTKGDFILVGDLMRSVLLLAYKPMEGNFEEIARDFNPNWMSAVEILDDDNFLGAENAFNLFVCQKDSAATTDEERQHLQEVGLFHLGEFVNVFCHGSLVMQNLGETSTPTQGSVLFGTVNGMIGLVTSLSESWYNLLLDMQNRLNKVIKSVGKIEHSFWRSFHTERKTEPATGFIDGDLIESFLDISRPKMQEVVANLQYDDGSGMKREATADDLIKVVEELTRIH
Method in brief: as §1

IKZF2, sequence (Q9UKS7 whole entry): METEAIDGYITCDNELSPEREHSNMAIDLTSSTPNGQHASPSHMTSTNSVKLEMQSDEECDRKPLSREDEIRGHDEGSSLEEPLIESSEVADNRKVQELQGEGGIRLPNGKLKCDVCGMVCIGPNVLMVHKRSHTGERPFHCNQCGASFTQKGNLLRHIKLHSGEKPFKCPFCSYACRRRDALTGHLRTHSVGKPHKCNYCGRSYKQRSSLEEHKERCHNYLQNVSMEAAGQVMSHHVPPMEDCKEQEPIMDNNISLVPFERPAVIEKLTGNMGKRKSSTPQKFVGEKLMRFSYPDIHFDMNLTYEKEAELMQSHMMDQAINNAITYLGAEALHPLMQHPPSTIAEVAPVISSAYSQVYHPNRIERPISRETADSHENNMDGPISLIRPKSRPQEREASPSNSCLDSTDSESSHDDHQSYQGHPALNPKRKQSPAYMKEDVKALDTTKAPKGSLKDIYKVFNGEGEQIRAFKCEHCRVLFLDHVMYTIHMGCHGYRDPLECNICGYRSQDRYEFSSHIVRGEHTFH
IKZF2, sequence (Q96SW2 whole entry): as the sequence (Q96SW2 whole entry) above
IKZF2, sequence (Q16531 whole entry partner): as the sequence (Q16531 whole entry partner) above

IKZF2 degradation (Western blot) (IKZF2)	CK1α degradation (Western blot) (CK1α)	Compound
rescued IKZF2 and CK1α degradation	rescued IKZF2 and CK1α degradation	COc1ccc2cc(C(=O)Nc3ccc4c(c3)CN(C3CCC(=O)N(C)C3=O)C4=O)ccc2c1 (stereo not drawn) [Me-DEG-35, 6-methoxy-N-(2-(1-methyl-2,6-dioxopiperidin-3-yl)-1-oxoisoindolin-5-yl)-2-naphthamide]
	but not CH2-DEG-35 efficiently degraded	COc1ccc2cc(CNc3ccc4c(c3)CN(C3CCC(=O)NC3=O)C4=O)ccc2c1 (stereo not drawn) [CH2-DEG-35, 3-(5-(((6-methoxynaphthalen-2-yl)methyl)amino)-1-oxoisoindolin-2-yl)piperidine-2,6-dione]
